Reference: ChEMBL document CHEMBL5131497, “Design, Synthesis, and Characterization of TNP-2198, a Dual-Targeted Rifamycin-Nitroimidazole Conjugate with Potent Activity against Microaerophilic and Anaerobic Bacterial Pathogens” (J Med Chem, 2022)
Values after ≈ are worked out from the molar mass of the structure shown.

Tests used:
Helicobacter pylori [1] = test: Antibacterial activity against Helicobacter pylori infected in C57/BL6 mouse assessed as bacterial load in stomach at 1 mg/kg administered twice daily via oral gavage starting from 7 days post inoculation and administered for 7 days in presence of 10 mg/kg clarithromycin and 20 mg/kg amoxicillin (reference value: 5.25 log10CFU); type: functional; conditions: time 7 day
[2] = Half life in C57BL/6 mouse at 5 mg/kg, iv; type: ADME, organism-based; conditions: in vivo
[3] = Tmax in C57BL/6 mouse at 20 mg/kg, po; type: ADME, organism-based; conditions: in vivo
[4] = Volume of distribution at steady state in Beagle dog at 5 mg/kg, iv; type: ADME, organism-based, Canis lupus familiaris; conditions: in vivo, read-out: Vdss
[5] = Drug distribution in Sprague-Dawley rat plasma measured at 24 hrs; type: ADME, cell-free; conditions: BLD = below limit of detection
Summary of the method: (§1)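 Sprague–Dawley rats were dosed with TNP-2198. Concentrations were measured in plasma (ng/mL) and in tissues or contents (ng/g) at 0.5, 2, 6, 12 and 24 h after dosing. Values below the limit of quantification are reported as BLOQ.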

Clostridioides difficile [6] = test: Antibacterial activity against Clostridioides difficile CB1921 ATCC BAA1382 measured after 3 days; type: functional; conditions: CB1921 ATCC BAA1382, 72 h, time 3 day
Helicobacter pylori [7] = test: Antibacterial activity against rifampicin-resistant Helicobacter pylori CB1903 harboring rpoBD530V mutant measured after 5 days by agar dilution method; type: functional; conditions: CB1903, 120 h, time 5 day
Summary of the method: (§2)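 Agar dilution per CLSI. Wild-type ATCC 700392 (CB1531) and its derivatives carry defined resistance determinants. Drugs, alone or in 1:1 molar mixtures, were diluted 2-fold from 100× stocks into Mueller–Hinton agar with aged (≥2 weeks) sheep blood (5% v/v). MIC read after 5 days at 35 °C under microaerobic conditions from a campylobacter gas-generating system.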

[8] = Drug distribution in Sprague-Dawley rat vaginal tissue measured at 12 hrs; type: ADME, tissue-based, Vagina; conditions: female, read-out: Ct; summary of the method: as §1
Helicobacter pylori [9] = test: Resistance development in Helicobacter pylori MMX 3719 assessed as spontaneous resistance frequency using at 1.90 x 10^8 CFU inoculum at 0.5 ug/ml; type: functional; conditions: dose 0.5 µg/ml
Summary of the method: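 H. pylori MMX 3719 exposed to 0.5, 1, 2 and 4 µg/mL drug with an inoculum of 1.90×10^8 CFU at each level. Two independent tests were run, and resistant colonies were counted and averaged. A spontaneous resistance frequency was reported for each concentration, and the MPC was taken across the concentrations tested.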

[10] = Drug distribution in Sprague-Dawley rat vaginal secretion measured at 0.5 hrs; type: ADME, tissue-based, Vaginal fluid; conditions: female, read-out: Ct; summary of the method: as §1
Prevotella bivia = test: Antibacterial activity against metronidazole-resistant Prevotella bivia MMX 3454; type: functional
Gardnerella vaginalis [11] = test: Antibacterial activity against Gardnerella vaginalis ATCC 49145; type: functional
[12] = Drug distribution in Sprague-Dawley rat gums measured at 0.5 hrs; type: ADME, tissue-based, Gingiva; conditions: read-out: Ct; summary of the method: as §1
[13] = Drug distribution in Sprague-Dawley rat gums measured at 12 hrs; type: ADME, tissue-based, Gingiva; conditions: read-out: Ct; summary of the method: as §1
[14] = Drug distribution in Sprague-Dawley rat vaginal tissue measured at 0.5 hrs; type: ADME, tissue-based, Vagina; conditions: female, read-out: Ct; summary of the method: as §1
Syrian golden hamster = test: Antibacterial activity against Clostridioides difficile UNT-103-1 infected in Syrian hamster assessed as survival at 15 to 45 mg/kg, po administered once a daily for 5 days after 18 hrs post 10 mg/kg clindamycin treatment and measured upto 21 days; type: functional, Mesocricetus auratus; conditions: dose 15-45 mg/kg, time <= 21 day
Summary of the method: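 Male Golden Syrian hamsters (80-90 g), housed singly, were gavaged with C. difficile UNT103-1 grown in sporulation medium broth and diluted to OD600 1 in prereduced broth. […] From 18 h later, drug or vehicle was given by oral gavage once daily for 5 days. Survival was recorded through day 21.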

Phocaeicola vulgatus = test: Antibacterial activity against metronidazole-resistant Bacteroides vulgatus 3490; type: functional
Gardnerella vaginalis [15] = test: Resistance development in Gardnerella vaginalis MMX 5973 assessed as mutation prevention concentration using at 4.50 x 10^8 CFU inoculum; type: functional; conditions: dose 0.5 µg/ml
Helicobacter pylori [16] = test: Antibacterial activity against Helicobacter pylori clinical isolate USA; type: functional
Clostridioides difficile [17] = test: Antibacterial activity against Clostridioides difficile ATCC 9689; type: functional
[18] = Oral bioavailability in C57BL/6 mouse at 20 mg/kg; type: ADME, organism-based; conditions: in vivo
[19] = Tmax in Beagle dog at 25 mg/kg, po; type: ADME, organism-based, Canis lupus familiaris; conditions: in vivo
[20] = Drug distribution in Sprague-Dawley rat vaginal secretion measured at 2 hrs; type: ADME, tissue-based, Vaginal fluid; conditions: female, read-out: Ct; summary of the method: as §1
Gardnerella vaginalis [21] = test: Antibacterial activity against Gardnerella vaginalis clinical isolate USA; type: functional
Helicobacter pylori [22] = test: Antibacterial activity against Helicobacter pylori clinical isolate China; type: functional
Helicobacter pylori [23] = test: Antibacterial activity against Helicobacter pylori infected in C57/BL6 mouse assessed as bacterial load in stomach at 5 mg/kg administered twice daily via oral gavage starting from 7 days post inoculation and administered for 7 days (reference value: 5.25 log10CFU); type: functional; conditions: time 7 day
[24] = Tmax in Sprague-Dawley rat at 50 mg/kg, po; type: ADME, organism-based; conditions: in vivo
[25] = Drug distribution in Sprague-Dawley rat stomach content measured at 12 hrs; type: ADME, tissue-based; conditions: read-out: Ct; summary of the method: as §1
[26] = Drug distribution in Sprague-Dawley rat plasma measured at 2 hrs; type: ADME, cell-free; summary of the method: as §1
[27] = Drug distribution in Sprague-Dawley rat plasma measured at 0.5 hrs; type: ADME, cell-free; summary of the method: as §1
[28] = Volume of distribution at steady state in Sprague-Dawley rat at 10 mg/kg, iv; type: ADME, organism-based; conditions: in vivo, read-out: Vdss
[29] = test system: Porphyromonas asaccharolytica; test: Antibacterial activity against metronidazole-resistant Prevotella asaccharolytica MMX 3552; type: functional
Clostridioides difficile [30] = test: Antibacterial activity against Clostridioides difficile clinical isolate USA; type: functional
[31] = Clearance in Sprague-Dawley rat at 10 mg/kg, iv; type: ADME, organism-based; conditions: in vivo
Summary of the method: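 Plasma PK after single intravenous or oral dosing. Mice C57BL/6 at 5 mg/kg IV or 20 mg/kg PO; Sprague–Dawley rats at 10 mg/kg IV or 50 mg/kg PO; beagle dogs at 5 mg/kg IV or 25 mg/kg PO. AUC reported in ng·h/mL. Clearance from the IV arms in mL/min·kg.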

[32] = Drug distribution in Sprague-Dawley rat vaginal tissue measured at 6 hrs; type: ADME, tissue-based, Vagina; conditions: female, read-out: Ct; summary of the method: as §1
Helicobacter pylori [33] = test: Antibacterial activity against rifampicin-resistant Helicobacter pylori CB1614 harboring rpoBL525I/D530N mutant measured after 5 days by agar dilution method; type: functional; conditions: CB1614, 120 h, time 5 day; summary of the method: as §2
Helicobacter pylori [34] = test: Antibacterial activity against Helicobacter pylori infected in C57/BL6 mouse assessed as bacterial load in stomach at 15 mg/kg administered twice daily via oral gavage starting from 7 days post inoculation and administered for 7 days (reference value: 5.25 log10CFU); type: functional; conditions: time 7 day
[35] = Half life in Sprague-Dawley rat at 50 mg/kg, po; type: ADME, organism-based; conditions: in vivo
Bacteroides fragilis = test: Antibacterial activity against metronidazole-resistant Bacteroides fragilis MMX 3387; type: functional

Structure (SMILES): CO[C@H]1/C=C/O[C@@]2(C)Oc3c(C)c(O)c4c(c3C2=O)C2=NC3(CCN(CCn5c([N+](=O)[O-])cnc5C)CC3)NC2=C(NC(=O)/C(C)=C\C=C\[C@H](C)[C@H](O)[C@@H](C)[C@@H](O)[C@@H](C)[C@H](OC(C)=O)[C@@H]1C)C4=O [RIFASUTENIZOL]
- Activity (Helicobacter pylori [1]): 1.7 log10CFU
- half-life [2]: 48 min
- Tmax [3]: 30 min
- Vd [4]: 2.8 L/kg
- Cp [5]: Bld
- MIC (Clostridioides difficile [6]): ≤ 0.002 µg/mL
- MIC (Helicobacter pylori [7]): 0.125 µg/mL (≈ 0.132 µM)
- concentration at 12 h [8]: 35.8 ng/g
- Activity (Helicobacter pylori [9]): <5 10^-9No_unit
- concentration at 0.5 h [10]: 4190 ng/g
- MIC (Prevotella bivia): 0.015 µg/mL (≈ 0.0159 µM)
- MIC (Gardnerella vaginalis [11]): 0.004 µg/mL (≈ 0.00424 µM)
- concentration at 0.5 h [12]: 3470 ng/g
- concentration at 12 h [13]: 115 ng/g
- concentration at 0.5 h [14]: 2800 ng/g
- Activity (Syrian golden hamster): 100%
- MIC (Phocaeicola vulgatus): 0.03 µg/mL (≈ 0.0318 µM)
- Activity (Gardnerella vaginalis [15]): <=0.5 ug ml-1
- MIC (Helicobacter pylori [16]): ≤ 0.001 µg/mL
- MIC90 (Helicobacter pylori [16]): 0.125 µg/mL (≈ 0.132 µM)
- MIC (Clostridioides difficile [17]): 0.0002 µg/mL (≈ 0.000212 µM)
- bioavailability [18]: 20%
- Tmax [19]: 72 min
- concentration at 2 h [20]: 43700 ng/g
- MIC (Gardnerella vaginalis [21]): ≤ 0.004 µg/mL
- MIC90 (Gardnerella vaginalis [21]): 0.06 µg/mL (≈ 0.0636 µM)
- MIC (Helicobacter pylori [22]): ≤ 0.002 µg/mL
- Activity (Helicobacter pylori [23]): 2.89 log10CFU
- Tmax [24]: 108 min
- concentration at 12 h [25]: 138 ng/g
- concentration at 2 h [26]: 2640 ng/mL
- concentration at 0.5 h [27]: 1700 ng/mL
- Vd [28]: 1.6 L/kg
- MIC [29]: 0.008 µg/mL (≈ 0.00847 µM)
- MIC (Clostridioides difficile [30]): 0.002 µg/mL (≈ 0.00212 µM)
- MIC90 (Clostridioides difficile [30]): 1 µg/mL (≈ 1.06 µM)
- clearance [31]: 26 mL/min/kg
- concentration at 6 h [32]: 2590 ng/g
- MIC (Helicobacter pylori [33]): 0.125 µg/mL (≈ 0.132 µM)
- Activity (Helicobacter pylori [34]): 1.94 log10CFU
- half-life [35]: 56.4 min
- MIC (Bacteroides fragilis): 0.015 µg/mL (≈ 0.0159 µM)
